The results in this text go back to ChEMBL document CHEMBL3856258, “Phosphonate-based irreversible inhibitors of human γ-glutamyl transpeptidase (GGT). GGsTop is a non-toxic and highly selective inhibitor with critical electrostatic interaction with an active-site residue Lys562 for enhanced inhibitory activity” (Bioorg Med Chem, 2016).

In data set [1] the test system is Escherichia coli K-12. The data set is described as follows: Irreversible inhibition of Escherichia coli K-12 SH642 GGT using gamma-Glu-AMC as substrate assessed as association rate constant by […] analysis. Put shortly:
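GGT was purified from the periplasmic fraction of recombinant E. coli K-12 SH642. Hydrolytic activity was followed with γ-Glu-AMC as substrate. Irreversible inactivation was expressed as kon, the second-order rate constant for the inhibitor–enzyme reaction.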

For data set [2], the species on record is Homo sapiens. As to the kind of experiment: Irreversible inhibition of human GGT using gamma-Glu-AMC as substrate assessed as association rate constant by […] analysis. Put shortly:
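The enzyme source was a commercial human GGT preparation carrying bovine serum albumin as stabilizer (GGT <1% of protein). Hydrolytic activity was followed with γ-Glu-AMC as substrate. Irreversible inactivation was expressed as kon, the second-order rate constant for the inhibitor–enzyme reaction.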

Data set [3] relates to Salmonella typhimurium. The data set is described as follows: Genotoxicity in Salmonella typhimurium TA100 assessed as number of revertant colonies per plate at 1 ug/plate after 20 mins in presence of S9 fraction by Ames test (reference value: 142). The class given is toxicity, organism-based. The note with it: salmonella enterica subsp. enterica serovar typhimurium. A general note: The Ames test uses bacterial strains that need an amino acid and regain growth without it when mutated back.

Data set [4] deals with Escherichia coli. As to the kind of experiment: Genotoxicity in Escherichia coli WP2uvrA assessed as number of revertant colonies per plate at 10 ug/plate after 20 mins in presence of S9 fraction by Ames test (reference value: 26). It is filed as toxicity. The note with it: s9, 20 min.
For data set [5], the system named is Salmonella typhimurium. As to the kind of experiment: Genotoxicity in Salmonella typhimurium TA98 assessed as number of revertant colonies per plate at 0.5 ug/plate after 20 mins in presence of S9 fraction by Ames test (reference value: 26). The class given is toxicity, organism-based. The following applies: salmonella enterica subsp. enterica serovar typhimurium.

Data set [6] has as its system Salmonella typhimurium. The data set is described as follows: Genotoxicity in Salmonella typhimurium TA1537 assessed as number of revertant colonies per plate at 2 ug/plate after 20 mins in presence of S9 fraction by Ames test (reference value: 15). The class given is toxicity, organism-based. The following applies: salmonella enterica subsp. enterica serovar typhimurium.

The subject of data set [7] is Salmonella typhimurium. The data set is described as follows: Genotoxicity in Salmonella typhimurium TA1535 assessed as number of revertant colonies per plate at 2 ug/plate after 20 mins in presence of S9 fraction by Ames test (reference value: 13). The class given is toxicity, organism-based. The following applies: salmonella enterica subsp. enterica serovar typhimurium.

A short description of data set [8]: Cytotoxicity against CHL cells assessed as structural aberrations at 0.05 ug/ml after 24 hrs by Giemsa-staining-based microscopic analysis. It is filed as toxicity, cell-based, Cricetulus griseus. The note with it: chinese hamster.
Data set [9] is described as follows: Cytotoxicity against CHL cells assessed as chromatid gap at 0.05 ug/ml after 24 hrs by Giemsa-staining-based microscopic analysis. The class given is toxicity, cell-based, Cricetulus griseus. The following applies: chinese hamster.
Data set [10] is described as follows: Cytotoxicity against CHL cells assessed as structural aberrations at 0.05 ug/ml preincubated for 6 hrs followed by 18 hrs incubation in fresh medium in absence of S9 fraction by Giemsa-staining-based microscopic analysis. The following applies: chinese hamster. It is filed as toxicity, cell-based, Cricetulus griseus.
The nature of data set [11]: Cytotoxicity against CHL cells assessed as number of cells with numerical aberrations at 0.05 ug/ml after 24 hrs by Giemsa staining-based microscopic analysis relative to control. It is filed as toxicity, cell-based, Cricetulus griseus. The note with it: chinese hamster.
A short description of data set [12]: Cytotoxicity against CHL cells assessed as number of cells with numerical aberrations at 0.05 ug/ml preincubated for 6 hrs followed by 18 hrs incubation in fresh medium in absence of S9 fraction by Giemsa-staining-based microscopic analysis relative to control. It is filed as toxicity, cell-based, Cricetulus griseus. The note with it: chinese hamster.
Data set [13] in a line: Cytotoxicity against CHL cells assessed as chromatid gap at 0.05 ug/ml preincubated for 6 hrs followed by 18 hrs incubation in fresh medium in absence of S9 fraction by Giemsa-staining-based microscopic analysis. The class given is toxicity, cell-based, Cricetulus griseus. The following applies: chinese hamster.
Data set [14] deals with Escherichia coli. The data set is described as follows: Inhibition of glutaminase activity of Escherichia coli asparagine synthetase B at 0.1 mM using L-glutamine as substrate after 30 to 120 mins in presence of L-glutamate dehydrogenase and NAD+. Put shortly: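 Enzyme (60 µg) preincubated at 30 °C with inhibitor in 100 mM Tris-HCl pH 7.5, 8 mM MgCl2, 100 mM NaCl, 0.5 mM DTT. Aliquots taken at 30 and 120 min. Glutaminase reaction: 100 mM EPPS pH 8, 20 mM L-Gln, 37 °C for 10 min, then TCA quench. Glutamate read as NADH via glutamate dehydrogenase in glycine–hydrazine pH 9 with ADP and NAD+.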

A short description of data set [15]: Hydrolytic stability of the compound in D2O assessed as formation of monomethyl phosphonate and phenol at 23 degC after 28 days by 31P NMR spectroscopy. The following applies: 672 h. The class given is physicochemical.
The subject of data set [16] is Salmonella typhimurium. As to the kind of experiment: Genotoxicity in Salmonella typhimurium TA98 assessed as number of revertant colonies per plate at 1 ug/plate after 20 mins in absence of S9 fraction by Ames test (reference value: 21). The class given is toxicity, organism-based. The following applies: salmonella enterica subsp. enterica serovar typhimurium.
The subject of data set [17] is Salmonella typhimurium. The data set is described as follows: Genotoxicity in Salmonella typhimurium TA1537 assessed as number of revertant colonies per plate at 80 ug/plate after 20 mins in absence of S9 fraction by Ames test (reference value: 9). The note with it: salmonella enterica subsp. enterica serovar typhimurium. It is filed as toxicity, organism-based.
A short description of data set [18]: Cytotoxicity against CHL cells assessed as number of cells with numerical aberrations at 20 ug/ml preincubated for 6 hrs followed by 18 hrs incubation in fresh medium in presence of S9 fraction by Giemsa staining-based microscopic analysis relative to control. It is filed as toxicity, cell-based, Cricetulus griseus. The note with it: chinese hamster.
Data set [19] in a line: Cytotoxicity against CHL cells assessed as chromatid gap at 20 ug/ml preincubated for 6 hrs followed by 18 hrs incubation in fresh medium in presence of S9 fraction by Giemsa-staining-based microscopic analysis. The following applies: chinese hamster. It is filed as toxicity, cell-based, Cricetulus griseus.
Data set [20] in a line: Cytotoxicity against CHL cells assessed as structural aberrations at 20 ug/ml preincubated for 6 hrs followed by 18 hrs incubation in fresh medium in presence of S9 fraction by Giemsa-staining-based microscopic analysis. The note with it: chinese hamster. The class given is toxicity, cell-based, Cricetulus griseus.
A short description of data set [21]: Hydrolytic stability of the compound in D2O assessed as formation of monomethyl phosphonate and phenol at 23 degC up to 28 days by 31P NMR spectroscopy. The following applies: 672 h. The class given is physicochemical.

SMILES strings stand for the structures. Activity calls are given as the source filed them. The rule behind the calls is not given here.

For `COP(=O)(CCC(N)C(=O)O)Oc1ccc(C(=O)O)cc1` (mixture of isomers), the K in [1] came out at 3200 M⁻¹ s⁻¹; in data set [2] it was 5.2 M⁻¹ s⁻¹.

For the compound `COP(=O)(CCC(N)C(=O)O)Oc1ccccc1` (stereo not drawn), the K in data set [1] turned out to be 120 M⁻¹ s⁻¹; in [2] it was 0.4 M⁻¹ s⁻¹.

Take `Nc1ccc2cc3ccccc3cc2c1` [2-AMINOANTHRACENE]: the Activity in data set [3] was determined as 694; in [4], 495; in [5] it was 421; in data set [6], 154; in data set [7], 299.

In the case of `COP(=O)(CCC(N)C(=O)O)Oc1cccc(CC(N)=O)c1` (mixture of isomers), the K in [1] was determined as 400 M⁻¹ s⁻¹; in data set [2] it was 1.9 M⁻¹ s⁻¹.

For the compound `CO[C@@]12[C@H](COC(N)=O)C3=C(C(=O)C(C)=C(N)C3=O)N1C[C@@H]1N[C@@H]12` [MITOMYCIN], the Activity came out at 40% in data set [8]; 0% in data set [9]; 40% in data set [10]; 0% in [11]; 2% in data set [12]; 3% in [13].

As to `NC(CCP(=O)(Oc1ccccc1)Oc1ccccc1)C(=O)O` (racemic), the K in data set [1] was determined as 27.8 M⁻¹ s⁻¹; in data set [2] it was 0.41 M⁻¹ s⁻¹.

In the case of `N[C@H](C(=O)O)[C@@H]1CC(Cl)=NO1`, the inhibition result in data set [14] is “Active”.

As to `COP(=O)(CCC(N)C(=O)O)Oc1cccc(C(=O)O)c1` (mixture of isomers), the K turned out to be 450 M⁻¹ s⁻¹ in [1] and 1.6 M⁻¹ s⁻¹ in data set [2].

For `COP(=O)(CCC(N)C(=O)O)Oc1cccc([N+](=O)[O-])c1` (mixture of isomers), the figures for the K in data set [1] and in data set [2] were 5100 M⁻¹ s⁻¹ and 49 M⁻¹ s⁻¹, respectively. Besides, in [15], the Stability entry was “Unstable”.

On to `O=[N+]([O-])c1ccc2c(c1)Cc1ccccc1-2` [2-NITROFLUORENE], for which, in [16], the Activity was determined as 442.

Turning to `CCOC(=O)Cc1cccc(OP(=O)(CCC(N)C(=O)O)OC)c1` (mixture of isomers), the K was determined as 120 M⁻¹ s⁻¹ in data set [1] and 1.2 M⁻¹ s⁻¹ in [2].

With `Nc1c2ccccc2nc2ccccc12` [AMINACRINE], the Activity in data set [17] was found to be 320.

Consider `COP(=O)(CCC(N)C(=O)O)Oc1cccc(CCC(=O)O)c1` (mixture of isomers), for which the figures for the K in [1] and in data set [2] were 71 M⁻¹ s⁻¹ and 7.7 M⁻¹ s⁻¹, respectively.

For the compound `NC(CCP(=O)(Oc1ccccc1)Oc1cccc(CC(=O)O)c1)C(=O)O` (mixture of isomers), the K in data set [2] came out at 40 M⁻¹ s⁻¹.

As for `c1ccc2c(c1)cc1ccc3cccc4ccc2c1c34` [BENZO[DEF]CHRYSENE], the Activity was 1% in [18], 6% in data set [19] and 46% in data set [20].

For the compound `COP(=O)(CCC(N)C(=O)O)Oc1ccc(CC(=O)O)cc1` (stereo not drawn), the K in [1] stood at 210 M⁻¹ s⁻¹; in data set [2] it was 0.33 M⁻¹ s⁻¹. Also, in data set [21], the Stability result is on record as “Stable”.
